TLR9-MyD88 block: inhibitors of human TLR9-MyD88 binding | AID 504734 | CHO BLA complementation TLR9-MyD88, CCF4 FRET ratio | 340,000 compounds, 0.21% hits | Q9NR96+Q99836 | inhibition, % at 4.98 µM;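 active = inhibition above the mean over all tested compounds plus 3 SD, cut at about 21% in these data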;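 note: 0% = DMSO only wells and 100% = clavulanate BLA inhibitor control wells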
CHOP inhibitor: CHOP inhibition in unfolded protein response; inhibition, % at 10 µM; 220,000 compounds, 3.8% hits; CHO-K1 CHOP-promoter luciferase, tunicamycin-induced, 15-18 h;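 active = compounds that reduced the stress-induced luciferase reporter signal by more than about 70% of percent inhibition, limit read from the data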;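 note: 0% = tunicamycin plus vehicle and 100% = wells without tunicamycin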
XBP1 UPR activ: adaptive UPR (XBP1) activation | CHO-XBP1 luciferase reporter, IRE1-XBP1 UPR activation, luminescence; percent of tunicamycin response, DMSO as zero | activation, % at 20 µM | 330,000 compounds, 0.33% hits;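 active = versus positive control, 20 µM dose yields 30% or more activation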;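 note: 100% = tunicamycin at 10 µg/mL and 0% = DMSO only wells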
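Material: CHO cell line with stable XBP1 luciferase reporter; buffer or medium: F12 medium containing 10% fetal bovine serum; compound: single point, 20 µM final compound, 1% DMSO; incubation: 6 h treatment, 37 °C; measured by: glow luminescence from Steady-Glo reagent; evaluation: activation, % of tunicamycin; control set: tunicamycin high, DMSO low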
CHOP UPR activ: activators of apoptotic arm of unfolded protein response (CHOP); activation, % at 10 µM; 330,000 compounds, 0.34% hits; CHO-CHOP luciferase reporter, UPR activation, luminescence; percent of tunicamycin response over DMSO baseline;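 active = at 10 µM dose, activation of 40% or more, normalized to positive control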;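 note: 100% = tunicamycin at 10 µg/mL and 0% = DMSO alone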
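assay system = CHO CHOP reporter cells | amount = 500 CHO-CHOP cells per well | buffer or medium = F12 with 10% FBS | incubation = 16-18 h cell attachment, then 6 h compound exposure, 37 °C | detection = luminescence read with Steady-Glo | read-out = percent activation relative to tunicamycin control | controls = tunicamycin high control, DMSO low control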
TLR4 MyD88 comp: TLR4-MyD88 interaction inhibition in cells | O00206+Q99836 | HeLa CL3-4 TLR4/MyD88 BLA complementation, FRET ratio | inhibition, % at 8.4 µM | 200,000 compounds, 0.18% hits | AID 861; in the data active = inhibition above about 25%;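 note: 0% = vehicle and 100% = reference inhibitor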
NOD2 RIPK2 PPI: blocks binding of human NOD2 to RIPK2; CHO BLA complementation NOD2-RIPK2, CCF4 ratio; AID 624267; inhibition, % at 4.98 µM; O43353; 360,000 compounds, 0.38% hits; in the data active = inhibition above about 21%;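 note: 0% = vehicle only and 100% = reference blocker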
Starred values were filed as active, the others as inactive. The entries come from a sample that favours hits as a whole.

How did CCCC(C(=O)NCc1ccco1)N(C(=O)CNS(=O)(=O)c1ccccc1)c1ccccc1OC (stereo not drawn) do in these assays?
TLR9-MyD88 block: -10.6; CHOP inhibitor: 10.5; XBP1 UPR activ: -3.7; CHOP UPR activ: -0.5; TLR4 MyD88 comp: 3.6; NOD2 RIPK2 PPI: -0.9

What do the screens show for `CC(C)NC(=O)C1(C)CCN1C(=O)C(c1ccccc1)c1ccccc1` (stereo not drawn)?
NOD2 RIPK2 PPI: -3.9

What do the screens show for `Cc1nc2c(cnn2-c2ccccc2Cl)c(=O)n1-c1ccc(N2CCC(C)CC2)cc1`?
TLR9-MyD88 block: 0.8; CHOP inhibitor: 76.8*; XBP1 UPR activ: -0.9; CHOP UPR activ: 2.4; TLR4 MyD88 comp: 7.0; NOD2 RIPK2 PPI: 9.6

How did Cc1ccc(C)c(N=Nc2ccc(O)c3ncccc23)c1 do in these assays?
TLR9-MyD88 block: 1.1; CHOP inhibitor: 102.5*; XBP1 UPR activ: -5.8; CHOP UPR activ: 12.9; TLR4 MyD88 comp: 6.7; NOD2 RIPK2 PPI: -2.4

Results for O=c1ccc(/C=C/c2ccccc2)nn1Cc1ccc(F)cc1 ?
TLR9-MyD88 block: -4.3; CHOP inhibitor: 80.1*; XBP1 UPR activ: -2.0; CHOP UPR activ: -0.3; TLR4 MyD88 comp: -0.4; NOD2 RIPK2 PPI: -0.3

Results for N#CCCN(C(=O)COC(=O)c1cc(=O)[nH]c2ccccc12)c1ccccc1 ?
TLR9-MyD88 block: -5.0; XBP1 UPR activ: -0.5; CHOP UPR activ: 0.5; NOD2 RIPK2 PPI: -4.3

Results for CCOP(=O)(OCC)c1nc(/C=C/c2ccccc2)oc1NCc1ccc(OC)cc1 ?
TLR9-MyD88 block: -8.6; CHOP inhibitor: 76.5*; XBP1 UPR activ: -0.8; CHOP UPR activ: -1.1; TLR4 MyD88 comp: -3.5; NOD2 RIPK2 PPI: -12.4

What do the screens show for `O=C(Nc1nc(-c2ccccc2)cs1)C1CCCCN1S(=O)(=O)c1ccc(Cl)cc1` (stereo not drawn)?
TLR9-MyD88 block: 5.1; CHOP inhibitor: 70.3*; XBP1 UPR activ: 6.7; CHOP UPR activ: -0.1; TLR4 MyD88 comp: 12.0; NOD2 RIPK2 PPI: -6.5

Results for Fc1ccc(N/N=C/C=C/c2ccccc2)c(F)c1 ?
TLR9-MyD88 block: -5.8; CHOP inhibitor: 77.0*; XBP1 UPR activ: 5.7; CHOP UPR activ: 3.7; TLR4 MyD88 comp: 13.3; NOD2 RIPK2 PPI: -0.5

What do the screens show for `CC12CCC(=O)N1C(C(=O)Nc1cc(C(F)(F)F)ccc1N1CCCCC1)CS2` (stereo not drawn)?
TLR9-MyD88 block: -10.8; XBP1 UPR activ: 1.6; CHOP UPR activ: 0.8; NOD2 RIPK2 PPI: 0.9

Results for Cc1cc(C)c2nc(-c3ccccn3)cc(C(=O)NCCc3ccc(S(N)(=O)=O)cc3)c2c1 ?
TLR9-MyD88 block: 0.7; CHOP inhibitor: 89.4*; XBP1 UPR activ: -2.7; CHOP UPR activ: -2.2; TLR4 MyD88 comp: -10.2; NOD2 RIPK2 PPI: -0.9

Results for CC(C)(C)c1nnc(NC(=O)c2cc(-c3ccccc3)nc3ccccc23)s1 ?
TLR9-MyD88 block: 4.7; CHOP inhibitor: 74.0*; XBP1 UPR activ: -1.9; CHOP UPR activ: 2.5; TLR4 MyD88 comp: -0.5; NOD2 RIPK2 PPI: -1.7

Results for CCOc1nsc(OCC)n1 ?
TLR9-MyD88 block: -2.2; CHOP inhibitor: 1.7; XBP1 UPR activ: -2.3; CHOP UPR activ: -0.5; NOD2 RIPK2 PPI: -2.4

What do the screens show for `Cc1ccc(-c2nc(-c3ccccn3)no2)cc1Cl`?
TLR9-MyD88 block: 0.7; CHOP inhibitor: 82.7*; XBP1 UPR activ: -7.8; CHOP UPR activ: -8.5; TLR4 MyD88 comp: -10.8; NOD2 RIPK2 PPI: -39.8

What do the screens show for `N#Cc1ccccc1OCCN1C(=O)c2ccccc2C1=O`?
TLR9-MyD88 block: -9.2; CHOP inhibitor: -4.9; XBP1 UPR activ: 5.8; CHOP UPR activ: 8.4; TLR4 MyD88 comp: 14.3; NOD2 RIPK2 PPI: -0.4

Results for CC(=O)C(Sc1nc(NC(C)(C)C)nc(N(C)C)n1)C(C)=O ?
TLR9-MyD88 block: -0.8; CHOP inhibitor: 72.8*; XBP1 UPR activ: -1.0; CHOP UPR activ: 1.2; TLR4 MyD88 comp: 4.2; NOD2 RIPK2 PPI: -3.4

What do the screens show for `CC1(C)CC(=O)C=C(c2cccc(OC(=O)c3ccc(Br)cc3)c2)C1=O`?
TLR9-MyD88 block: -1.5; NOD2 RIPK2 PPI: 4.4

How did C=CCOc1ccc(C2NC(=O)c3ccccc3O2)cc1 (stereo not drawn) do in these assays?
TLR9-MyD88 block: -6.0; XBP1 UPR activ: -1.7; CHOP UPR activ: 3.7; NOD2 RIPK2 PPI: 5.0

How did Nc1c(S(=O)(=O)c2cccs2)c2nc3ccccc3nc2n1/N=C/c1cccc(O)c1 do in these assays?
TLR9-MyD88 block: 1.9; CHOP inhibitor: 89.3*; XBP1 UPR activ: 8.6; CHOP UPR activ: 17.7; TLR4 MyD88 comp: 1.8; NOD2 RIPK2 PPI: 2.1

Results for CCCCN(C(C)=O)C1CC(=O)N(c2ccc(OCCC)cc2)C1=O (stereo not drawn) ?
TLR9-MyD88 block: -2.9; CHOP inhibitor: 25.8; XBP1 UPR activ: -2.0; CHOP UPR activ: -1.6; NOD2 RIPK2 PPI: -11.5

How did O=C(CSc1nccn1-c1ccccc1)Nc1ccc2c(c1)OCO2 do in these assays?
TLR9-MyD88 block: -7.4; CHOP inhibitor: -7.1; XBP1 UPR activ: 1.9; CHOP UPR activ: 1.1; TLR4 MyD88 comp: 1.0; NOD2 RIPK2 PPI: -6.5
